≈ marks a conversion by molar mass, not a printed value. Calls of active or inactive are those of the source. The calls are words filed in the database; no cut-off is given here.
What was measured:
[1] = test system: Staphylococcus aureus; experiment: Antimicrobial activity against Staphylococcus aureus ATCC 25923 by micro broth dilution method; format: functional
Method in brief: (§1)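 Bacterial panel run against B. subtilis ATCC 6633 and S. aureus ATCC 25923. Read-out is minimal inhibitory concentration (MIC), reported as the mean of three independent experiments. Ciprofloxacin served as the reference antibacterial.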

[2] = test system: Bacillus subtilis; experiment: Antimicrobial activity against Bacillus subtilis ATCC 6633 by micro broth dilution method; format: functional; method in brief: as §1
[3] = test system: Aspergillus niger; experiment: Antimicrobial activity against Aspergillus niger ATCC 1015 by micro broth dilution method; format: functional
Method in brief: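 Antifungal MIC against A. niger, reported as the mean of three independent experiments. Amphotericin B served as the reference antifungal.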

[4] = test system: Candida albicans; experiment: Antimicrobial activity against Candida albicans ATCC 10231 by micro broth dilution method; format: functional
Method in brief: (§2)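 Endpoint is the minimal inhibitory concentration (MIC), reported as the mean of three independent experiments. Reference drugs were ciprofloxacin for the bacteria and amphotericin B for the fungi. E. coli ATCC 25922 and P. aeruginosa ATCC 27853 were tested in a panel with B. subtilis ATCC 6633 and S. aureus ATCC 25923.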

[5] = test system: Pseudomonas aeruginosa; experiment: Antimicrobial activity against Pseudomonas aeruginosa ATCC 27853 by micro broth dilution method; format: functional, organism-based; method in brief: as §2
[6] = test system: Escherichia coli; experiment: Antimicrobial activity against Escherichia coli ATCC 25922 by micro broth dilution method; format: functional, organism-based; method in brief: as §2
[7] = test system: HCT-116; experiment: Cytotoxicity against human HCT116 cells by MTT assay; format: functional, cell-based
Method in brief: (§3)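 MTT read-out measured on a microplate reader, with IC50 derived for each of the five lines (BGC-823, HepG2, H460, HeLa, HCT-116). Adriamycin was the positive control.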

[8] = test system: HeLa; experiment: Cytotoxicity against human HeLa cells by MTT assay; format: functional, cell-based; method in brief: as §3
[9] = test system: HepG2; experiment: Cytotoxicity against human HepG2 cells by MTT assay; format: functional, cell-based
[10] = Cytotoxicity against human H460 cells by MTT assay; format: functional, cell-based; settings: NCI-H460; method in brief: as §3
[11] = Cytotoxicity against human BGC823 cells by MTT assay; format: functional, cell-based; settings: BGC-823; method in brief: as §3

MIC [3]	Compound	MIC [1]	MIC [2]	Activity [3]	Activity [4]	Activity [5]	Activity [6]	IC50 [7]	IC50 [8]	IC50 [9]	IC50 [10]	IC50 [11]	Activity [1]	Activity [2]
	O=C(O)c1cn(C2CC2)c2cc(N3CCNCC3)c(F)cc2c1=O [CIPROFLOXACIN]	0.5 µg/mL (≈ 1.51 µM)	0.12 µg/mL (≈ 0.362 µM)											
1 µg/mL (≈ 1.08 µM)	C[C@@H]1[C@H](O)[C@@H](C)/C=C/C=C/C=C/C=C/C=C/C=C/C=C/[C@H](O[C@@H]2O[C@H](C)[C@@H](O)[C@H](N)[C@@H]2O)C[C@@H]2O[C@](O)(C[C@@H](O)C[C@@H](O)[C@H](O)CC[C@@H](O)C[C@@H](O)CC(=O)O[C@H]1C)C[C@H](O)[C@H]2C(=O)O [AMPHOTERICIN B]													
	Cc1c(O)cc(CCCCC(C)[C@H](C)O)oc1=O (some centres undefined)	128 µg/mL (≈ 503 µM)	128 µg/mL (≈ 503 µM)	inactive	inactive	inactive	inactive	> 200 µM	> 200 µM	> 200 µM	> 200 µM	> 200 µM		
	Cc1c(O)cc(CCCCC(C)(C)O)oc1=O			inactive	inactive	inactive	inactive	> 200 µM	> 200 µM	> 200 µM	> 200 µM	> 200 µM	inactive	inactive
	CC(=O)C(C)CCCCc1cc(O)c(C)c(=O)o1 (centres undefined)	128 µg/mL (≈ 507 µM)		inactive	inactive	inactive	inactive	> 200 µM	> 200 µM	> 200 µM	> 200 µM	> 200 µM		inactive
	COc1cc(CCCCC(C)(C)O)oc(=O)c1C	128 µg/mL (≈ 503 µM)		inactive	inactive	inactive	inactive	> 200 µM	> 200 µM	> 200 µM	> 200 µM	> 200 µM		inactive
	Cc1c(O)cc(CCCC(C)C)oc1=O	8 µg/mL (≈ 38 µM)	32 µg/mL (≈ 152 µM)	inactive	inactive	inactive	inactive	> 200 µM	> 200 µM	> 200 µM	> 200 µM	> 200 µM		
	Cc1c(O)cc(CCCCC(C)C)oc1=O	4 µg/mL (≈ 17.8 µM)	4 µg/mL (≈ 17.8 µM)	inactive	inactive	inactive	inactive	> 200 µM	> 200 µM	> 200 µM	> 200 µM	> 200 µM		
	COc1cccc2c1C(=O)c1c(O)c3c(c(O)c1C2=O)C[C@@](O)(C(=O)CO)C[C@@H]3O[C@H]1C[C@H](N)[C@H](O)[C@H](C)O1 [DOXORUBICIN]							1.38 µM	0.97 µM		0.98 µM	1.48 µM		
	CCC(C)CCCCc1cc(O)c(C)c(=O)o1 (centres undefined)	16 µg/mL (≈ 67.1 µM)	16 µg/mL (≈ 67.1 µM)	inactive	inactive	inactive	inactive	> 200 µM	> 200 µM	> 200 µM	> 200 µM	> 200 µM		

From ChEMBL document CHEMBL3085692, “Violapyrones A-G, α-pyrone derivatives from Streptomyces violascens isolated from Hylobates hoolock feces” (J Nat Prod, 2013)
